B1: tRNA (parent)
chain: GUUCCGUUGGCGUAAUGGUAACGCGUCUCCCUCCUAAGGAGAAGACUGCGGGUUCGAGUCCCGUACGGAACG

Variants at the floor of the assay were thinned out.

In this data set the parent is B1. Description: yeast fitness relative to wild type (ratio to wild type); higher = fitter; tRNA-Arg(CCU), competitive growth, 37 C, YPD. The essentials:
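For this measurement, the tRNA-Arg(CCU) gene was varied by chemical synthesis at a 3% per-site mutation rate across 69 sites, and each variant was placed at the native genomic locus in Saccharomyces cerevisiae. The pooled strains went through a 24-hour competition in YPD at 37°C in six parallel replicates, with amplicons from start and end populations read by 100-nucleotide paired-end sequencing. Darwinian fitness relative to wild type followed from the change in each genotype's frequency. Genotypes needed ≥ 100 starting reads, and estimates < 0.5 were set to 0.5.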
On to GAUCCGUUGGCGUAAUGGUAACGCGUCUCCAUCCUAAGGAGAAGACUGCGGGUUCGGGUCCCGUACGGAACG, for which the yeast fitness worked out at 0.555.
To GAUCGGUUGGCGUAAUGGUAACGCGUCUCCCUCCUAAGGGGAAGCCUGCGGGUUCGAGUCCCGUACGGAACG belongs no more than 0.5.
To GAUCCGUUGGCGUAAUGGUAACGGGUCUCCUUGCUAAGGAGCUGACUGCGGGUUCGAGUCCCGUACGGAACG belongs 0.651.
To GAUCCGUUGGCGUAAUGGUAAUGCGUCUCCCUCCUAAGGCGAAGACUGCGGGUUCGACUCCCGUAUGGAACG belongs no more than 0.5; to GAUCAGUUGGCAUAAUGGUAACGCGUCUCCCUCCUAAGGAGAAGACUGCGGGUUCGAGUCCCGUACGGAACG, 0.526; to GAUCCGUUGGGGUAAUGGCAACGCGUCUCCCUCCUAAGGAGAAGACUGCGGGUUCGAGUUCCGUACGGAACG, no more than 0.5.
For the variant GAUCCGUUGGCGUAAUGGUAACGGGUCCCCCUCCUAAGGUGAAGACUGCGGGUUCGAGUCCCGUACGGAACG, the yeast fitness is no more than 0.5.
With GAUCCGUUGGUGUAAUGCUAACGCGUCUCCUUCCUAAGGAGGAGACUGCGGGUUCGAGUCCUGUACGGAACG the figure was no more than 0.5.
To GAUCCGUUGGCGUAAUGGUAACGCGUCUCACUCCUAAGGAGAAGACUGUGGGUUCGAGUCGCGUACGGAACG belongs no more than 0.5; to GAUCCGUUGGCGUAAUGGUAACGCGUCUCACUCCUAAGGAGAAGACUGCGGGUUCGAGUCCCCUACGGAACG, no more than 0.5.
To GAUCGGUUGGCGUAGUGGUAACGCGUCUCCCUCCUAAGGAGAAGACUGCGGGUUCGAGUCCCGUACGGAACG belongs 0.575.
For GAUCAGUUGGCGUAAUGGUAACGCGUCUCCCUCCUAAGGUGAAGACUGCGGGUUCGAGUCCCGUACGGAACG, the yeast fitness came to 0.647.
Take GAUCCGUUGGCGUAAUGGUAACGCGUCUACCUCCUAAGGAGAAGUCUGCGGGUUCGAGUCCCGUACGCAACG: the yeast fitness is no more than 0.5.
With GAUCCGUUGGCGUAAUGGUAACGUGUCUCCGUCCUAAGGAGAAAACUGCGGGUUCGAGUCCCGUACGGAACG the figure was no more than 0.5.
With GAUCCGUUGGCGUAAUGGUAACGCGUCUACCUCCUAAGGAGGAGACUGCGGGUACGAGUGCCGUACGAAACG the figure was no more than 0.5.
With GAUCGGUUGGCGUAAUGGUAACGCAUCUCCCUCCUAAGGAGAAGACUGCGGGUUCGAGUCCCGUAUGGAACG the figure was 0.532.
GAUCCGUUGGCGUAAUGGUAACGUGUCUCUCUGCUCCGGAGCAGACUGCGGGUUCGAGUCCCGUUCGGAACG: the yeast fitness was no more than 0.5.
As for GAUCCGUUGGCGUAAUGGUAAAGCGUCUCCCUCCUAAGGCGAAGAGUGCGGGUUCGAGAUGCGUACGGAACG, the yeast fitness is no more than 0.5.
With GAUCCGUUGGCGUAAUGGUAACGCGUCUACCUCCUAAGGAGACGACUGCGGGUUCGAGUCCCGUACGGAACG the figure was no more than 0.5; with GAUCUGUUGGCGUAAUGGUUACGCGUCUCCCUCCUAAAGAGAAGACUGCGGGUUCGAGUCCCGUACGGAACG, 0.56; with GAUCCGUUGGCGUAAUGGUAACGCGUAUCCCUCCUAAGGAGAAGACUGGGGGUUCGUGUCCCGUAUGGAACG, 0.639.
With GAUCCGUUGGCGUAAUGGUAACGCGUCUCACUCCUAAGGAGAAGACUGCGGAUUCGAGUCCCGUUCGGAACG the figure was no more than 0.5; with GAUCCGUUGGCGUAAUGGUAACGGGUCUCCCUCCUAAGGAGAAGACUGCGGGUUCGAGUCCCGUACGGAACG, 0.643.
With GAUCCGUUGGGGUAAUGGUAACGCGUCUCCCUCCUAAGGAGAAGACUGCGAGUUCGAGUUCCGUACGGAACG the figure was no more than 0.5; with GAUCUGUGGGCGUAAUGGUGACGCGUCUCCCUCAUAAGGAGAAGACUGCGGGUUCGAGUCCCGUACGGAACG, no more than 0.5.
With GAUCUGUUGGCGUAAUGGUAACGCGUCUCCCUCCUAAGGAGAAGACUGCGGGUUCGAGUCCCGUACGGCACG, the yeast fitness was found to be 0.687.
To GAUCCGUUGGCGUAAUGGUAACGCGUCUGCCUCCUAAGGAGAAGACUGCGGGUUCGAAUCCCGUACGGAACG belongs no more than 0.5; to GAUCAGUUGGCGUAAUGGUAACGCGUCUCCCUCCUAAGGAGAAGACUGCGGGUUCGAGUCCCGGACGGACCG, no more than 0.5; to GAUCCGUUGGCGUAAUGGUAACGCGUCUUCCUCCUAGGGAGAAGACUGCGGGUUCGAGUCCCGUACGGAACG, no more than 0.5.
To GAUCCGUUGGCGUAAUGGUAAUGCGUCUCCCUCCUAAGGAGAAGACUGCGGGUUCAAGUCCCGUACGGAACG belongs 0.551.
With GAUCCGUUGGCGUAAUGGUAACGGGUCUCCCUCCUAAGGAGAAGACUGCGGGUUCGAGUCCCGUACGGAUCG the figure was no more than 0.5.
As for GAUCCGUUGGCGUAAUGGUAACGCGUCUACCUCCUAAGGAGAAGUCUGCGGGUUCGAGCCCCGUACGGAACG, the yeast fitness was 0.575.
To GAUCAGUUGGCGUAAUGGUAACGCGUUUCCCUCCUAAGGAGAAAACUGCGGGUUCGAGUCCCGUACGGAACG belongs no more than 0.5; to GAUCCGUUGGUGUAAUGGUAACGCGUCUCCCUCCUAAGGAGAAGACUGCGGGUUCGAGUCCCGUACGGAACG, 0.894.
With GAUCCGUUGGUGUAAUAGUAACGCGUCUGCGUCCUACGGAGAAGACUGCGGGUUCGAGUCCCGUAAGGAACG the figure was no more than 0.5; with GAUCAGUUGGCGUAAUGGUAACGCGUCUCCCUCCUAAGGAGAAGACUGCGGGUUUGAGUCCCGUACGGAACG, no more than 0.5.
For the variant GAUCAGUUGGCGUAAUGGUAACGCGUCUCCCUCCUAAGGAGAAGACUGCGGGUUCAAGUCCCGUACGGAACG, the yeast fitness turned out to be 0.526.
To GAUCAGUUGGCGUAAUGGUAACGCGUCUCCCUCCUAAGGAGAAGACUGCGGGUUCCAGUCCCGUACGGAACG belongs 0.56.

The values above are taken from the RNAGym collection of RNA variant scans (doi:10.1126/science.aae0568).
